Data taken from ChEMBL document CHEMBL1158122, “Anti-inflammatory, anti-tumor-promoting, and cytotoxic activities of constituents of marigold (Calendula officinalis) flowers” (J Nat Prod, 2006).

Key:
Mus musculus = test: Antiinflammatory activity against TPA-induced ear edema in mouse; format: functional
Method in brief: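 Specific-pathogen-free female ICR mice were housed five per cage at 24 ± 2 °C. Inflammation was induced on the ear with TPA at 1 µg/ear, and the test agent was applied per ear. Ear edema inhibition was expressed as ID50 in mg per ear.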

Raji [1] = test: Inhibition of TPA-induced EBV-early antigen activation in human Raji cells at 1000 molar ratio relative to TPA; format: cell-based; parameters: scale not given: the % may be the effect or the level left; conditions: human gammaherpesvirus 4
Raji [2] = test: Inhibition of TPA-induced EBV-early antigen activation in human Raji cells at 500 molar ratio relative to TPA; format: cell-based; parameters: scale not given: the % may be the effect or the level left; conditions: human gammaherpesvirus 4
Raji [3] = test: Inhibition of TPA-induced EBV-early antigen activation in human Raji cells at 100 molar ratio relative to TPA; format: cell-based; parameters: scale not given: the % may be the effect or the level left; conditions: human gammaherpesvirus 4
Raji [4] = test: Inhibition of TPA-induced EBV-early antigen activation in human Raji cells at 10 molar ratio relative to TPA; format: cell-based; parameters: scale not given: the % may be the effect or the level left; conditions: human gammaherpesvirus 4
[5] = Inhibition of TPA-induced EBV-early antigen activation in human Raji cells relative to TPA; format: cell-based, human gammaherpesvirus 4
[6] = Cytotoxicity against human Raji cells assessed as cell viability at 1000 molar ratio; format: cell-based; conditions: read-out: Activity
Method in brief: (§1)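 Raji cells were treated with 32 pmol TPA to induce EBV early antigen activation. The test agent was added at 10, 100, 500 or 1000 mol ratio relative to TPA, and Raji cell viability was measured alongside EA activation.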

[7] = Cytotoxicity against human Raji cells assessed as cell viability at 500 molar ratio; format: cell-based; conditions: read-out: Activity; method in brief: as §1
[8] = Cytotoxicity against human Raji cells assessed as cell viability at 100 molar ratio; format: cell-based; conditions: read-out: Activity; method in brief: as §1
[9] = Cytotoxicity against human Raji cells assessed as cell viability at 10 molar ratio; format: cell-based; conditions: read-out: Activity; method in brief: as §1

Structure (SMILES)	ID50 (Mus musculus) [mg]	Activity (Raji [1]) [%]	Activity (Raji [2]) [%]	Activity (Raji [3]) [%]	Activity (Raji [4]) [%]	IC50 [5] [molar ratio]	viability at 1000 molar ratio [6] [%]	viability at 500 molar ratio [7] [%]	viability at 100 molar ratio [8] [%]	viability at 10 molar ratio [9] [%]
COc1ccc2c(c1)c(CC(=O)O)c(C)n2C(=O)c1ccc(Cl)cc1 [INDOMETHACIN]	0.3									
COc1cc(-c2oc3cc(O)cc(O)c3c(=O)c2O[C@@H]2O[C@H](CO[C@@H]3O[C@@H](C)[C@H](O)[C@@H](O)[C@H]3O)[C@@H](O)[C@H](O)[C@H]2O[C@@H]2O[C@@H](C)[C@H](O)[C@@H](O)[C@H]2O)ccc1O		19.6	64.8	86	100	592	70	> 80	> 80	> 80
COC(=O)[C@H]1O[C@@H](O[C@H]2CC[C@]3(C)[C@H]4CC=C5[C@@H]6CC(C)(C)CC[C@]6(C(=O)O[C@@H]6O[C@H](CO)[C@@H](O)[C@H](O)[C@H]6O)CC[C@@]5(C)[C@]4(C)CC[C@H]3C2(C)C)[C@H](O)[C@@H](O[C@@H]2O[C@H](CO)[C@H](O)[C@H](O)[C@H]2O)[C@@H]1O	0.1	14.4	52.1	74.3	100	480	70	> 80	> 80	> 80
CCCCOC(=O)[C@H]1O[C@@H](O[C@H]2CC[C@]3(C)[C@H]4CC=C5[C@@H]6CC(C)(C)CC[C@]6(C(=O)O[C@@H]6O[C@H](CO)[C@@H](O)[C@H](O)[C@H]6O)CC[C@@]5(C)[C@]4(C)CC[C@H]3C2(C)C)[C@H](O[C@@H]2O[C@H](CO)[C@@H](O)[C@H](O)[C@H]2O)[C@@H](O[C@@H]2O[C@H](CO)[C@H](O)[C@H](O)[C@H]2O)[C@@H]1O	0.06	10.6	43.2	71.6	100	480	70	> 80	> 80	> 80
CC1=C(/C=C/C(C)=C/C=C/C(C)=C/C=C/C=C(C)/C=C/C=C(C)/C=C/C2=C(C)CCCC2(C)C)C(C)(C)CCC1 [BETA CAROTENE]		8.6			100	397		> 80	> 80	> 80
CC1(C)CC[C@]2(C(=O)O[C@@H]3O[C@H](CO)[C@@H](O)[C@H](O)[C@H]3O)CC[C@]3(C)C(=CC[C@@H]4[C@@]5(C)CC[C@H](O[C@@H]6O[C@H](C(=O)O)[C@@H](O)[C@H](O[C@@H]7O[C@H](CO)[C@H](O)[C@H](O)[C@H]7O)[C@H]6O[C@@H]6O[C@H](CO)[C@@H](O)[C@H](O)[C@H]6O)C(C)(C)[C@@H]5CC[C@]43C)[C@@H]2C1 [CALENDULAGYCOSIDE A]	0.32	15.8	52.3	75.3	75.3	484	70	> 80	> 80	> 80
COc1cc(-c2oc3cc(O)cc(O)c3c(=O)c2O[C@@H]2O[C@H](CO[C@@H]3O[C@@H](C)[C@H](O)[C@@H](O)[C@H]3O)[C@@H](O)[C@H](O)[C@H]2O)ccc1O [NARCISSIN]		16.3	62.4	84.3	100	585	70	> 80	> 80	> 80
C[C@]12CCC(=O)C=C1CC[C@@H]1[C@@H]2[C@@H](O)C[C@@]2(C)[C@H]1CC[C@]2(O)C(=O)CO [HYDROCORTISONE]	0.03									
CCCCOC(=O)[C@H]1O[C@@H](O[C@H]2CC[C@]3(C)[C@H]4CC=C5[C@@H]6CC(C)(C)CC[C@]6(C(=O)O[C@@H]6O[C@H](CO)[C@@H](O)[C@H](O)[C@H]6O)CC[C@@]5(C)[C@]4(C)CC[C@H]3C2(C)C)[C@H](O)[C@@H](O[C@@H]2O[C@H](CO)[C@H](O)[C@H](O)[C@H]2O)[C@@H]1O	0.06	5.4	41.5	70.1	100	471	70	> 80	> 80	> 80
COc1cc(-c2oc3cc(O)cc(O)c3c(=O)c2O[C@@H]2O[C@H](CO)[C@@H](O)[C@H](O)[C@H]2O[C@@H]2O[C@@H](C)[C@H](O)[C@@H](O)[C@H]2O)ccc1O		14.1	60	81.1	100	574	70	> 80	> 80	> 80
COC(=O)[C@H]1O[C@@H](O[C@H]2CC[C@]3(C)[C@H]4CC=C5[C@@H]6CC(C)(C)CC[C@]6(C(=O)O[C@@H]6O[C@H](CO)[C@@H](O)[C@H](O)[C@H]6O)CC[C@@]5(C)[C@]4(C)CC[C@H]3C2(C)C)[C@H](O[C@@H]2O[C@H](CO)[C@@H](O)[C@H](O)[C@H]2O)[C@@H](O[C@@H]2O[C@H](CO)[C@H](O)[C@H](O)[C@H]2O)[C@@H]1O	0.06	16	53.6	77.8	100	487	70	> 80	> 80	> 80
O=c1c(O[C@@H]2O[C@H](CO)[C@@H](O)[C@H](O)[C@H]2O)c(-c2ccc(O)c(O)c2)oc2cc(O)cc(O)c12 [ISOQUERCETIN]		14.1	58	78.5	100	570	70	> 80	> 80	> 80
C[C@@H]1O[C@@H](OC[C@H]2O[C@@H](Oc3c(-c4ccc(O)c(O)c4)oc4cc(O)cc(O)c4c3=O)[C@H](O)[C@@H](O)[C@@H]2O)[C@H](O)[C@H](O)[C@H]1O [RUTIN]					100	578	70	> 80	> 80	> 80
CC1(C)CC[C@]2(C(=O)O[C@@H]3O[C@H](CO)[C@@H](O)[C@H](O)[C@H]3O)CC[C@]3(C)C(=CC[C@@H]4[C@@]5(C)CC[C@H](O[C@@H]6O[C@H](C(=O)O)[C@@H](O)[C@H](O[C@@H]7O[C@H](CO)[C@H](O)[C@H](O)[C@H]7O)[C@H]6O)C(C)(C)[C@@H]5CC[C@]43C)[C@@H]2C1 [CALENDULAGYCOSIDE C]	0.2	13.2	51	73.1	100	475	70	> 80	> 80	> 80
